Assay results taken from ChEMBL document CHEMBL3763072, “Structure activity relationship studies on chemically non-reactive glycine sulfonamide inhibitors of diacylglycerol lipase” (Bioorg Med Chem, 2016).
Calls of active or inactive are those of the source. No cut-off for these calls is given here.

Tests used:
[1] = biological target: T1, Monoglyceride lipase (Homo sapiens) (UniProt Q99685); experiment: Inhibition of MAGL (unknown origin) at 30 uM
T1 sequence (whole entry): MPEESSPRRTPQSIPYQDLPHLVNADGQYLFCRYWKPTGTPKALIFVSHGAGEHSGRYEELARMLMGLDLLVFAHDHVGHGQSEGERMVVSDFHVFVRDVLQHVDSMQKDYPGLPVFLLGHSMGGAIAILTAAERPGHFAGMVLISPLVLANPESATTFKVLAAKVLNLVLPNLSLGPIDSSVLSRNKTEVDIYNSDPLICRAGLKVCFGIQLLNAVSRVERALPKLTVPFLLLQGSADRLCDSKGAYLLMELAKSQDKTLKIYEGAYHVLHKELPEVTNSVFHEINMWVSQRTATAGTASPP

[2] = biological target: T2, Diacylglycerol lipase-alpha (Homo sapiens, UniProt Q9Y4D2); experiment: Inhibition of full length human C-terminal HA-tagged DAGLalpha expressed in HEK293 cell membrane using DAG as substrate incubated for 20 mins by LC-MS analysis; format: cell-based
T2 sequence (Q9Y4D2 whole entry): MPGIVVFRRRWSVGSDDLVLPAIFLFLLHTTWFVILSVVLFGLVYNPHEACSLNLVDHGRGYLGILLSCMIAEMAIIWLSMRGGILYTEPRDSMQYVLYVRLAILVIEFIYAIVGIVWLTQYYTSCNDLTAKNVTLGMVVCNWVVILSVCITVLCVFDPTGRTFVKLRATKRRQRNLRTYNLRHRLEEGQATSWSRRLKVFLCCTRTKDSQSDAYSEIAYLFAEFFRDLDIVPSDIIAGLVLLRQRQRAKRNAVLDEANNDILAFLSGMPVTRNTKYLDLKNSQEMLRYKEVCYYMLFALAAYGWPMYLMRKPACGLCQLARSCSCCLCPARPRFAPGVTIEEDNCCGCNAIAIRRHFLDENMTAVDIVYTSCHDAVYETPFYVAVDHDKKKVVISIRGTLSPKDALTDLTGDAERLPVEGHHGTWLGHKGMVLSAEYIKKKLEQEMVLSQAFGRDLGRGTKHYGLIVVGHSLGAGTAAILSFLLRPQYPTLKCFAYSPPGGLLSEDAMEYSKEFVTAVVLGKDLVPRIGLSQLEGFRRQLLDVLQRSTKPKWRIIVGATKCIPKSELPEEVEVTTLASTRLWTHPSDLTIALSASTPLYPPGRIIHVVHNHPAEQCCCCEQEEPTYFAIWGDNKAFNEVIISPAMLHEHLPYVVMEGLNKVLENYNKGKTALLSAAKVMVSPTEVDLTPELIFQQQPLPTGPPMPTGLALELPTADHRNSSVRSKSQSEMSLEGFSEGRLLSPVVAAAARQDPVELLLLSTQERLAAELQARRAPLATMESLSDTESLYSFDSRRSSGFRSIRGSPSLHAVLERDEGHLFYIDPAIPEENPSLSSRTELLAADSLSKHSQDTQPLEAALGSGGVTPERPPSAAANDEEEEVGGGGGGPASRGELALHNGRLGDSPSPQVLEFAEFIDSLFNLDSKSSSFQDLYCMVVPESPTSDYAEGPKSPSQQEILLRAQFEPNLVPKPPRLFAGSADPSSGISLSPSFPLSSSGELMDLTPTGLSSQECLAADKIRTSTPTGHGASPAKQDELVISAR
How it was run: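 Cell-free DAGL-α enzyme assay run at pH 6.5. IC50 values are reported, with replicate counts (n) given per value.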

[3] = Dissociation constant, pKa of compound at pH 2 to […] by spectrophotometric titration method; format: physicochemical
physchem = conditions: octanol/phosphate buffer, pH 7.4
[4] = Metabolic stability in rat liver microsomes assessed as residual compound at 3 uM preincubated for 2 mins followed by NADPH addition measured after 10 mins by LC-MS analysis; format: ADME; conditions: read-out: Stability
[5] = Metabolic stability in mouse liver microsomes assessed as residual compound at 3 uM preincubated for 2 mins followed by NADPH addition measured after 10 mins by LC-MS analysis; format: ADME; conditions: read-out: Stability
[6] = Metabolic stability in human liver microsomes assessed as residual compound at 3 uM preincubated for 2 mins followed by NADPH addition measured after 10 mins by LC-MS analysis; format: ADME; conditions: read-out: Stability
[7] = biological target: T2, Diacylglycerol lipase-alpha; experiment: Inhibition of full length human C-terminal HA-tagged DAGLalpha expressed in HEK293 cells using DAG as substrate assessed as reduction in intracellular 2-AG level incubated for 20 mins by LC-MS analysis; format: cell-based
[8] = biological target: T3, Diacylglycerol lipase-alpha (Homo sapiens) (UniProt Q9Y4D2); experiment: Ratio of IC50 for full length human C-terminal HA-tagged DAGLalpha expressed in HEK293 cells assessed as reduction in intracellular 2-AG level to IC50 for full length human C-terminal HA-tagged DAGLalpha expressed in HEK293 cell membrane; format: cell-based
T3 sequence (whole entry): T2 sequence (Q9Y4D2 whole entry)

Mus musculus = experiment: In vivo inhibition of DAGLalpha in ip dosed mouse assessed as reduction in 2-AG level in liver; format: functional, organism-based
[9] = biological target: T4, Diacylglycerol lipase-beta (Homo sapiens, UniProt Q8NCG7); experiment: Inhibition of DAGLbeta (unknown origin)
T4 sequence (Q8NCG7 whole entry): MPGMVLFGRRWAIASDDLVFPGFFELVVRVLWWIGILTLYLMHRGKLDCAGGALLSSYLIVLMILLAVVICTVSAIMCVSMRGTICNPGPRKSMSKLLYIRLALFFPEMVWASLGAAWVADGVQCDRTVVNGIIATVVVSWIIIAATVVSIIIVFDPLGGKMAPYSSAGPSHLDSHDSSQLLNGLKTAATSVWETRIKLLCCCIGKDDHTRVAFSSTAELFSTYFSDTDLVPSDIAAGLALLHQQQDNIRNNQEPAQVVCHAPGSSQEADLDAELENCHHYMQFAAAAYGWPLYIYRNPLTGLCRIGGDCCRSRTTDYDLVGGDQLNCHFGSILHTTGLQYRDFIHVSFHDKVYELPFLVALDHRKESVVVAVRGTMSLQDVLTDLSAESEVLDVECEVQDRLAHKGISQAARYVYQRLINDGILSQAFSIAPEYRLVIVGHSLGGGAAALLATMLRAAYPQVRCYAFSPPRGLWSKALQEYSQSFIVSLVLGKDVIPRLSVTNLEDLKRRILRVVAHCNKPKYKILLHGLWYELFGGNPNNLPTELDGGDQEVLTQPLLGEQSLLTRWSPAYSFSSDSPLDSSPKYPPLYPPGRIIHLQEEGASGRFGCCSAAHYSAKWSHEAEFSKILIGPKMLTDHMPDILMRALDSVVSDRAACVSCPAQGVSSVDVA

| SMILES | inhibition [1] | IC50 [2] | IC50 [7] | other results |
| --- | --- | --- | --- | --- |
| O=C(O)CN(C1(c2cccc(-c3ccc(Cl)cc3Cl)c2)CCC1)S(=O)(=O)c1ccc(Cl)c(Cl)c1 | inactive | – | – | – |
| CC1(C)CCc2cc(S(=O)(=O)N(CC(=O)O)Cc3cccc4cccnc34)ccc2O1 | – | 13500 nM | – | pKa [3]: 2; logD (physchem): 0.5 |
| O=C(O)CN(C1(c2ccc(-c3ccccc3OC(F)(F)F)cc2)CCC1)S(=O)(=O)c1ccc(OC(F)F)cc1 | inactive | – | – | remaining at 10 min, 3 µM [4]: 100%; remaining at 10 min, 3 µM [5]: 100%; remaining at 10 min, 3 µM [6]: 78% |

Further lines, with some results ahead:

| inhibition [1] | IC50 [2] | IC50 [7] | SMILES | other results |
| --- | --- | --- | --- | --- |
| – | 18 nM | – | C[C@@H](c1ccc(-c2ccc(Cl)cc2Cl)cc1)N(CC(=O)O)S(=O)(=O)c1ccc(OC(F)F)cc1 | – |
| – | 19 nM | 100 nM | C[C@H](c1ccc(-c2ccc(Cl)cc2Cl)cc1)N(CC(=O)O)S(=O)(=O)c1ccc(OC(F)F)cc1 | Ratio IC50 [8]: 5 |
| inactive | 2.4 nM | 14.3 nM | O=C(O)CN(c1cccc(-c2cccc(Cl)c2Cl)c1)S(=O)(=O)c1ccc(OC(F)F)cc1 | inhibition (Mus musculus): Active; IC50 [9]: 40 nM |
